Assay results reported in ChEMBL document CHEMBL3585292, “Anti-dormant mycobacterial activity and target analysis of nybomycin produced by a marine-derived Streptomyces sp” (2015).
In brackets after ≈: the same amount, converted by molar mass.

How the values were obtained:
[1] = test system: Mycobacterium tuberculosis; assay: Antibacterial activity against Mycobacterium bovis BCG under hypoxic condition after 14 days by MTT assay; assay type: functional; details: variant bovis BCG, 336 h
Method in brief: (§1)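 MTT microdilution. Mid-log bacilli in 7H9 with 10% OADC, 0.5% glycerol, 0.05% Tween 80, seeded at 1 × 10⁴ CFU/0.1 mL (M. smegmatis) or 1 × 10⁵ CFU/0.1 mL (BCG, M. tuberculosis), then serially diluted sample added. Aerobic incubation at 37 °C; hypoxic incubation at 37 °C under N2 with 0.2% O2. MTT (0.5 mg/mL, 50 µL) added for 12 h more, OD560 read to give MIC.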

[2] = test system: Mycobacterium tuberculosis; assay: Antibacterial activity against Mycobacterium bovis BCG under aerobic condition after 7 days by MTT assay; assay type: functional; details: variant bovis BCG, 168 h; method in brief: as §1

Compound	MIC [1]	MIC [2]
Cc1cc(=O)n2c3c(c4c(cc13)c(CO)cc(=O)n4C)OC2	1 µg/mL (≈ 3.35 µM)	1 µg/mL (≈ 3.35 µM)
Cc1cc(=O)n2c3c(c4c(cc13)c(COC(=O)CCCc1cn(CCOCCOCCOCCOCCOCCOCCOCCOCCOCCOCCNC(=O)CCCC[C@@H]3SC[C@@H]5NC(=O)N[C@@H]53)nn1)cc(=O)n4C)OC2	6.25 µg/mL (≈ 5.46 µM)	12.5 µg/mL (≈ 10.9 µM)
COC(=O)CCCc1cn(CCOCCOCCOCCOCCOCCOCCOCCOCCOCCOCCNC(=O)CCCC[C@@H]2SC[C@@H]3NC(=O)N[C@@H]32)nn1	> 200 µg/mL	> 200 µg/mL
NNC(=O)c1ccncc1 [ISONIAZID]	> 100 µg/mL	0.05 µg/mL (≈ 0.365 µM)
